≈ marks a conversion by molar mass, not a printed value. Calls of active or inactive are those of the source. The calls are words filed in the database; no cut-off is given here.
Columns and labels:
Klebsiella pneumoniae [1] = experiment: Antimicrobial activity against Klebsiella pneumoniae 52145; format: functional
Klebsiella pneumoniae [2] = experiment: Antimicrobial activity against Klebsiella pneumoniae 52OmpA2 at 100 ug/disk by disk diffusion method; format: functional, organism-based
In short: (§1)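 Disk diffusion with SDS at 100 µg per disk.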

Klebsiella pneumoniae [3] = experiment: Antimicrobial activity against Klebsiella pneumoniae 52OmpA2 at 80 ug/disk by disk diffusion method; format: functional; settings: 52OmpA2, read-out: IZ
In short: (§2)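 Disk diffusion with novobiocin at 80 µg per disk. The diffusion halo was measured in cm and reported as mean ± error, with groups compared by P value.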

Klebsiella pneumoniae [4] = experiment: Antimicrobial activity against Klebsiella pneumoniae 52145 at 100 ug/disk by disk diffusion method; format: functional, organism-based; in short: as §1
Klebsiella pneumoniae [5] = experiment: Antimicrobial activity against Klebsiella pneumoniae 52OmpA2Com; format: functional
Klebsiella pneumoniae [6] = experiment: Antimicrobial activity against Klebsiella pneumoniae 52145 assessed as decrease in bacterial survival after 1 hr; format: functional, organism-based
In short: (§3)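 Bacterial survival assay: cells were exposed to polymyxin B or protamine for 1 h, or to HNP-1 at a fixed 20 µg/ml for 3 h, and surviving bacteria were then counted. Polymyxin B curves are the mean ± SD of six samples from three independently grown batches. HNP-1 data are the mean ± SD of three experiments, each run in duplicate. Strains were compared by two-tailed t test.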

Klebsiella pneumoniae [7] = experiment: Binding affinity to Klebsiella pneumoniae 52OmpA2 outer membrane assessed as amount of peptide bound at 16 ug/ml after 30 mins
In short: (§4)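 Bacteria were incubated with the peptide for 30 min, and the amount of peptide bound was then determined, expressed in µg/ml. Strains were compared by two-tailed t test.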

Klebsiella pneumoniae [8] = experiment: Antimicrobial activity against Klebsiella pneumoniae 52145 by Etest; format: functional, organism-based
Klebsiella pneumoniae [9] = experiment: Antimicrobial activity against Klebsiella pneumoniae 52145 assessed as induction of bacterial wall damage by propidium iodide staining-based fluorescence spectroscopy; format: functional, organism-based
Klebsiella pneumoniae [10] = experiment: Antimicrobial activity against Klebsiella pneumoniae 52OmpA2 assessed as decrease in bacterial survival after 1 hr; format: functional, organism-based; in short: as §3
Klebsiella pneumoniae [11] = experiment: Binding affinity to wcaK2-deficient Klebsiella pneumoniae 52145 lipopolysaccharide assessed as amount of peptide bound at 16 ug/ml after 30 mins
In short: (§5)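 LPS was purified from capsule (CPS) mutants to avoid copurifying capsule. LPS at 50 µg/ml was incubated with polymyxin B at 16 µg/ml for 30 min, and the bound peptide was measured in µg/ml.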

Klebsiella pneumoniae [12] = experiment: Antimicrobial activity against Klebsiella pneumoniae 52145 assessed as decrease in bacterial survival at 1 ug/ml pre-exposed for 1 hr during growth phase; format: functional, organism-based
In short: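 Cells were pretreated during growth with polymyxin B (final 1 µg/ml, 1 h), washed, and then tested for polymyxin B susceptibility by the same survival assay, alongside untreated cells. Values are the mean ± SD of six samples from three independently grown batches. Pretreated and untreated cells were compared by two-tailed t test.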

Klebsiella pneumoniae [13] = experiment: Antimicrobial activity against Klebsiella pneumoniae 52OmpA2 by Etest; format: functional, organism-based
Klebsiella pneumoniae [14] = experiment: Antimicrobial activity against Klebsiella pneumoniae 52OmpA2Com by Etest; format: functional, organism-based
Klebsiella pneumoniae [15] = experiment: Antimicrobial activity against Klebsiella pneumoniae 52OmpA2 assessed as induction of bacterial wall damage by propidium iodide staining-based fluorescence spectroscopy; format: functional, organism-based
Klebsiella pneumoniae [16] = experiment: Antimicrobial activity against wcaK2-deficient Klebsiella pneumoniae 52145 assessed as decrease in bacterial survival; format: functional, organism-based; in short: as §3
Klebsiella pneumoniae [17] = experiment: Antimicrobial activity against Klebsiella pneumoniae 52OmpAK36 harboring OmpA K36 mutant gene assessed as decrease in bacterial survival after 1 hr by coomassie blue staining; format: functional, organism-based
Klebsiella pneumoniae [18] = experiment: Binding affinity to wcaK2-deficient Klebsiella pneumoniae 52OmpA2 lipopolysaccharide assessed as amount of peptide bound at 16 ug/ml after 30 mins; in short: as §5
Klebsiella pneumoniae [19] = experiment: Antimicrobial activity against wcaK2-deficient Klebsiella pneumoniae 52OmpA2 assessed as decrease in bacterial survival; format: functional, organism-based; in short: as §3
Klebsiella pneumoniae [20] = experiment: Binding affinity to Klebsiella pneumoniae 52145 outer membrane assessed as amount of peptide bound at 16 ug/ml after 30 mins; in short: as §4
Klebsiella pneumoniae [21] = experiment: Antimicrobial activity against Klebsiella pneumoniae 52OmpA2Com assessed as decrease in bacterial survival after 1 hr; format: functional, organism-based; in short: as §3
Klebsiella pneumoniae [22] = experiment: Antimicrobial activity against Klebsiella pneumoniae 52145 at 80 ug/disk by disk diffusion method; format: functional, organism-based; in short: as §2

`CC1(C)S[C@@H]2[C@H](NC(=O)[C@H](N)c3ccc(O)cc3)C(=O)N2[C@H]1C(=O)O` [AMOXICILLIN] was tested, and the MIC (Klebsiella pneumoniae [1]) was 2 µg/mL (≈ 5.47 µM).

`CO/N=C(\C(=O)N[C@@H]1C(=O)N2C(C(=O)O)=C(COC(C)=O)CS[C@H]12)c1csc(N)n1` [CEFOTAXIME] showed an MIC (Klebsiella pneumoniae [1]) of 0.05 µg/mL (≈ 0.11 µM).

Work on `O=C(O)c1cn(C2CC2)c2cc(N3CCNCC3)c(F)cc2c1=O` [CIPROFLOXACIN] yielded an MIC (Klebsiella pneumoniae [1]) of 0.05 µg/mL (≈ 0.151 µM).

For `C[C@@H](O)[C@H]1C(=O)N2C(C(=O)O)=C(SCCNC=N)C[C@H]12` [IMIPENEM ANHYDROUS], the MIC (Klebsiella pneumoniae [1]) was 0.05 µg/mL (≈ 0.167 µM).

In the case of `CO[C@@H]1[C@@H](OC(N)=O)[C@@H](O)[C@H](Oc2ccc3c(O)c(NC(=O)c4ccc(O)c(CC=C(C)C)c4)c(=O)oc3c2C)OC1(C)C` [NOVOBIOCIN], the Activity (Klebsiella pneumoniae [2]) is reported as “inactive”, the zone of inhibition at 80 µg/disc (Klebsiella pneumoniae [3]) is reported as 8.5 mm and the Activity (Klebsiella pneumoniae [4]) is reported as “inactive”.

GENTAMICIN showed an MIC (Klebsiella pneumoniae [5]) of 0.15 µg/mL and an MIC (Klebsiella pneumoniae [1]) of 0.15 µg/mL.

POLYMYXIN B was tested, and the Activity (Klebsiella pneumoniae [6]) was “inactive”, the Activity (Klebsiella pneumoniae [7]) was 8.1 µg/mL and the MIC (Klebsiella pneumoniae [8]) was 0.75 µg/mL. The Activity (Klebsiella pneumoniae [9]) was “inactive”, the inhibition (Klebsiella pneumoniae [10]) was “Active” and the Activity (Klebsiella pneumoniae [11]) was 4.8 µg/mL. For the same compound, the Activity (Klebsiella pneumoniae [12]) was “inactive”, the MIC (Klebsiella pneumoniae [13]) was 0.31 µg/mL and the MIC (Klebsiella pneumoniae [14]) was 0.75 µg/mL. The Activity (Klebsiella pneumoniae [15]) was “inactive”, the inhibition (Klebsiella pneumoniae [16]) was “Active” and the inhibition (Klebsiella pneumoniae [17]) was “inactive”. The Activity (Klebsiella pneumoniae [18]) was 4.4 µg/mL, the inhibition (Klebsiella pneumoniae [19]) was “Active” and the Activity (Klebsiella pneumoniae [20]) was 7.4 µg/mL. For the same compound, the Activity (Klebsiella pneumoniae [21]) was “Active” and the inhibition zone (IZ) (Klebsiella pneumoniae [22]) was 9 mm.
